TNAP inh noacc: human TNAP enzyme inhibitors, primary screen, biochemical, luminescent, no phosphate acceptor, uHTS; Alkaline phosphatase, tissue-nonspecific isozyme (Homo sapiens), P05186; purified TNAP, CDP-star luminescence, 30 min; inhibition, % at 20 µM; 200,000 tested, 0.26% active; AID 1012, 2008;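 active means tissue-nonspecific alkaline phosphatase inhibition above about 50% at 20 µM in the single-dose screen, limit read from the data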;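 further: 0% = DMSO negative control and 100% = EDTA positive control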
TNAP inh hiacc: human TNAP enzyme inhibitors, primary screen, biochemical, luminescent, high phosphate acceptor level, uHTS. Alkaline phosphatase, tissue-nonspecific isozyme (Homo sapiens), P05186. purified TNAP, CDP-star luminescence, 1 M DEA. inhibition, % at 20 µM. 200,000 tested, 0.03% active. AID 1135, 2008;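 active means over 50% inhibition of tissue-nonspecific alkaline phosphatase at 20 µM in the single-dose screen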;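 further: plate controls were DMSO wells for no effect and EDTA-quenched wells as full inhibition for full effect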
G6PDH counter: L. mesenteroides G6PDH inhibitors, counter-screen for G6PDH-coupled screening assays, biochemical, Leuconostoc mesenteroides enzyme | 200,000 tested, 0.12% active | inhibition, % at 5 µM | Purified L. mesenteroides G6PDH, diaphorase/resazurin coupled fluorescence, 45 min | AID 1020, 2008 | glucose-6-phosphate dehydrogenase [Leuconostoc mesenteroides]; in the data active means inhibition above about 50%
p97 inhibitor: inhibitors of human p97 ATPase, primary screen, biochemical; recombinant p97 ATPase, Kinase-Glo ATP luminescence, 3 h; inhibition, % at 8 µM; Transitional endoplasmic reticulum ATPase (Homo sapiens), P55072; AID 1481, 2009; 220,000 tested, 0.42% active; in the data active means inhibition above about 15%;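 further: 0% = DMSO vehicle and 100% = wells lacking enzyme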
Target sequence (P55072 whole entry, looked up): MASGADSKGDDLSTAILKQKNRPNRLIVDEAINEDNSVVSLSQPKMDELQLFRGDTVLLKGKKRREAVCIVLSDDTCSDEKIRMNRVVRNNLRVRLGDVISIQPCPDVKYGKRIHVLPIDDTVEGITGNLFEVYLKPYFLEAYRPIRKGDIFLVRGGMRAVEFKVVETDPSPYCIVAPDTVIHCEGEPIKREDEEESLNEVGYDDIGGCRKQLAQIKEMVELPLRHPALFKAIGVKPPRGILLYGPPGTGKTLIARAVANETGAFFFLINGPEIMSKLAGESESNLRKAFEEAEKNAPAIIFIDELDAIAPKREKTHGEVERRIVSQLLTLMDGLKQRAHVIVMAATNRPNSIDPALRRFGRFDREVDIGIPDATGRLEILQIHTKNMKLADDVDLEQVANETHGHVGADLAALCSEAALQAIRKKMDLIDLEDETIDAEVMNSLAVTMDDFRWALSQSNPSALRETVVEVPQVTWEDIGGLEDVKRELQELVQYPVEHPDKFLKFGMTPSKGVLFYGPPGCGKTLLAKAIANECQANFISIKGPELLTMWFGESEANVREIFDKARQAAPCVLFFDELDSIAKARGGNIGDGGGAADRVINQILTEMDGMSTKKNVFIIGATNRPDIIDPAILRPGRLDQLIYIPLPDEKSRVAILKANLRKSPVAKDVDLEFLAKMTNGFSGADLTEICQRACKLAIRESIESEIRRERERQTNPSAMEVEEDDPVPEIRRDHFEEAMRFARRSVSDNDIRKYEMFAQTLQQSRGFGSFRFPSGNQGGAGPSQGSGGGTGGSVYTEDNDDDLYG
Redox H2O2 prof: compounds producing H2O2 with reducing agent – biochemical, NIH compound library profiling, artefact control for MLSCN library redox annotation, primary screen | DTT-dependent redox cycling H2O2, phenol red/HRP absorbance; 100% = 100 µM peroxide control, 0% = buffer | activation, % at 10 µM | 200,000 tested, 0.03% active | AID 878, 2007;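 active means activation of at least 50% relative to the plate's high and low controls in the primary single-dose screen; inactive means activation below 50%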;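 further: compound incubated with DTT at 0.8 mM final as the reducing agent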
TNAP act hi DEA: TNAP activators at high phosphate acceptor level, primary screen, biochemical, luminescence, uHTS | Alkaline phosphatase, tissue-nonspecific isozyme (Homo sapiens), P05186 | purified TNAP, CDP-star luminescence, 1 M DEA, 30 min; stronger effect = higher value; 0 = EDTA background, 1 = DMSO-only activity | activation factor at 20 µM | 200,000 tested, under 10 active | AID 1136, 2008;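 active means activation factor at least 2 at 20 µM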
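Test system – human TNAP · Doses – 20 µM single point · Incubation – 30 min, room temperature · Signal – luminescent substrate turnover signal · Read-out basis – activation factor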
p97 inh conf: p97 ATPase inhibitors, retest, confirmation, biochemical. shares compounds with p97 inhibitor. inhibition, % at 8 µM. recombinant p97 ATPase, Kinase-Glo ATP luminescence. 760 tested, 44% active;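 active means percent inhibition of p97 ATPase above a set limit, the primary screen's mean plus 3 SD, cut at about 15% in these data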;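 further: 0% = DMSO wells and 100% = wells lacking p97 protein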
The depositor's hits bear a star; nt = no result given. In the library only some 0.79% were active in any assay of this set; here they are far more common.

SMILES | TNAP inh noacc | TNAP inh hiacc | G6PDH counter | p97 inhibitor | Redox H2O2 prof | TNAP act hi DEA | p97 inh conf
O=C(O)Cc1cn(Cc2ccc(F)cc2)c2ccccc12 | -8 | -6 | 2 | 4 | 0 | 1.1 | nt
CCN(CC)S(=O)(=O)c1ccc(NC2=NS(=O)(=O)c3ccccc32)cc1 | -9 | -7 | 2 | 2 | 0 | 1.1 | nt
CC(=O)Nc1ccc(S(=O)(=O)NC2(C(F)(F)F)NC(=O)N(C3CCCCC3)C2=O)cc1 (stereo not drawn) | -10 | -2 | -4 | 0 | 0 | 1 | nt
NS(=O)(=O)c1ccc(Nc2nc(-c3ccc(O)cc3O)cs2)cc1 | -91 | 2 | 20 | 27* | 0 | 1 | 51*
Cc1[nH]c2ccccc2c1C(=O)COC(=O)c1ccc[n+]([O-])c1 | nt | nt | nt | 10 | nt | nt | nt
CCN(CC)CCNC(=O)CCn1c(=S)[nH]c2cc3c(cc2c1=O)OCO3 | -2 | -4 | -38 | 1 | 2 | 1 | nt
CCn1c(-c2ccccc2)c(C(=O)CCl)c2ccccc21 | -8 | -2 | -7 | 32* | 0 | 1 | 36*
CC1CCCC(NCC(O)COC(c2ccc(F)cc2)c2ccc(F)cc2)C1C (stereo not drawn) | -17 | -8 | 9 | 15* | 0 | 1.1 | 8
Cc1ccccc1NC(=O)CCN1CCCC1 | -7 | -4 | 14 | -2 | 0 | 1 | nt
Cc1ccc(OCCn2c(=O)n(C)c3ccccc32)cc1 | -8 | -6 | 10 | 0 | 0 | 1.1 | nt
CCC(=O)NC1=C(Cl)C(=O)C(NC(=O)CC)=C(Cl)C1=O | nt | nt | nt | 19* | nt | nt | 12
CCC(CO)NCc1ccccc1OC(C)C (stereo not drawn) | -7 | -5 | 8 | 4 | 0 | 1.1 | nt
Oc1cccc(/C=N/Nc2cc(N3CCOCC3)nc(N3CCOCC3)n2)c1 | 0 | 3 | 19 | 2 | 0 | 1 | nt
O=C(NN1C(=O)/C(=C/C=C/c2ccco2)SC1=S)c1ccccc1O | nt | nt | nt | 55* | nt | nt | 21*
Cc1cc(Nc2ccccc2)nc(-c2ccccc2O)n1 | 2 | -4 | 10 | 25* | 0 | 1 | 40*
O=C(c1ccco1)N1CCN(CCCCOc2cccc3ccccc23)CC1 | -6 | -2 | -7 | -2 | 1 | 1 | nt
COc1ccc(N2C(=O)C(Cl)=C(Oc3cccc(OC)c3)C2=O)cc1 | -12 | -7 | 16 | 5 | 0 | 1.1 | nt
CCOC(=O)C1(C)NC(c2ccco2)C2C(=O)N(CC)C(=O)C21 (stereo not drawn) | -4 | -1 | 7 | -1 | 0 | 1 | nt
COc1cccc(CN(C)CC(=O)Nc2ccccc2C(C)C)c1 | -3 | 3 | -1 | -4 | 0 | 1 | nt
Nc1nc(CCl)nc(Nc2ccc3ccccc3c2)n1 | nt | nt | nt | 36* | nt | nt | 38*
FC(F)(F)c1nnc2c(Sc3ccccn3)nc3ccccc3n12 | -5 | -2 | 2 | 19* | -4 | 1 | 6
O=C(COc1ccccc1)Nc1nc(-c2cccs2)cs1 | -14 | -6 | -3 | 5 | 0 | 1.1 | nt
CC(=O)Nc1ccc(NC=C(C#N)C#N)cc1 | nt | nt | nt | -1 | nt | nt | nt
Cc1cc(SCC(=O)c2ccc(O)c(O)c2)n2nc(C)c(-c3ccccc3)c2n1 | nt | nt | nt | 15* | nt | nt | 18*
CN1c2ccccc2C(C)(C)C12C=Nc1c(cc(N3CCOCC3)c3ccccc13)O2 (stereo not drawn) | -4 | -5 | 34 | 29* | -3 | 1.1 | 3

Screens (PubChem BioAssay)
